eIF4E 4G PPI = inhibitors of eIF4E and eIF4G interaction in translation initiation; inhibition, % at 21.7 µM; AID 782; hit rate 0.37% among 220,000; TR-FRET eIF4E-eIF4GI(517-606) binding, 2 h;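 active = inhibition above about 30%, limit read from the data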;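 also: 0% = full FRET control wells and 100% = background wells lacking eIF4GI fragment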
UBC9 SUMO inh = blocks human SUMOylation mediated by UBC9 | P63279 | HTRF SUMOylation assay, SAE1/SAE2 + UBC9, in vitro | inhibition, % at 35 µM | hit rate 0.36% among 290,000 | AID 2006; in the data active = inhibition above about 50%, passing the limit was not always enough; inconclusive = no clear call, values can overlap the other calls
eIF4H inh = inhibitors of RNA binding by human eIF4H. inhibition, % at 35 µM. hit rate 0.94% among 290,000. Q15056. eIF4H fluorescence polarization binding assay. AID 2012;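 also: calls also rest on retests at 20 µM and on dose response follow-up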
MLLE-PAM2 inh = inhibitors of microRNA-mediated deadenylation, human PABP1 MLLE binding; P11940; GST-MLLE / FITC-PAM2 fluorescence polarization; inhibition, % at 20 µM; hit rate 0.36% among 360,000; in the data active = inhibition above about 35%, passing the limit was not always enough;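 also: plate controls were DMSO wells with GST-MLLE for no effect and wells lacking GST-MLLE protein for full effect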
HCV core dimer = blocks dimerization of HCV core protein. TR-FRET GST/Flag-core106 dimerization, 1536-well. inhibition, % at 5 µM. hit rate 0.33% among 300,000. AID 1899;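 active = inhibition above the mean of all tested compounds plus 3 SD, set per screening campaign, cut at about 45% in these data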
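Test system: GST/Flag-tagged HCV core106 proteins; Medium: KF-containing HEPES buffer, pH 7.45, DTT, CHAPS, BSA; Times: compound-protein-antibody incubation 4 h at 22.5 °C; Detection: TR-FRET 671 and 617 nm emission; Benchmarks: wells lacking GST-core106 and wells with excess unlabelled core106.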
PABP FP inh = blocks human PABP binding to poly(A) RNA; P11940; fluorescence polarization; calls only at 35 µM; hit rate 1% among 290,000;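 also: calls also rest on retests at 20 µM and on dose response follow-up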
* hit, by the source's call; i = inactive; ? = inconclusive; . = no result given; + = active, no number; [ ] = dose if it differs, or a comment. Shown are actives, neighbours in structure and some others; about 1.8% of the full set was active somewhere. Unless noted, no rule for the calls is given here.

SMILES	eIF4E 4G PPI	UBC9 SUMO inh	eIF4H inh	MLLE-PAM2 inh	HCV core dimer	PABP FP inh
O=c1c2nnn(Cc3ccccc3)c2ncn1C/C=C/c1ccccc1	-6	1	-2	-7	28	i
O=C(O)C1CSC(c2ccncc2)N1 (stereo not drawn)	2	3	0	38*	-9	i
O=C(Nc1ccc(Br)cc1Cl)c1cnccn1	0	15	-5	-12	68*	i
NS(=O)(=O)c1ccc(N/N=C/c2ccc(O)c(O)c2O)c([N+](=O)[O-])c1	78*	?	96*	42*	.	i
O=C(CSc1ccsc1[N+](=O)[O-])N1CCN(c2ccc(Cl)cc2)CC1	17	24	77*	3	67*	+
O=C(O)c1cc(-c2ccc(/C=C3\NC(=O)N(c4ccc(Cl)cc4)C3=O)o2)ccc1Cl	8	43	85*	-15	2	+
Cc1cc(CSc2ccccc2)ccc1NC(=O)c1cccc([N+](=O)[O-])c1	72*[fluorescence artefact?]	-3	-4	-3	6	i
CC(Cc1ccccc1)C(=O)NCc1ccncc1 (stereo not drawn)	0	-3	6	5	-18	i
N#Cc1c2nc3ccccc3nc2n2cc(NC(=O)c3ccc(F)cc3)ccc12	16	.	?	37	.	i
CCN=C1S/C(=C\c2ccc(-c3cccc(C(=O)O)c3)o2)C(=O)N1CC	3	28	64*	9	-14	i
CCCCC(=O)NC(c1ccc(C(C)C)cc1)c1ccc2cccnc2c1O (stereo not drawn)	.	-49	18	4	12	i
O=C(COC(=O)/C=C/c1ccco1)Nc1ccccc1	7	8	-2	-10	4	i
O=C(/C=C/c1ccco1)OCn1nnc2ccccc2c1=O	7	3	68*	5	0	+
COc1ccc(NC(=O)C(=O)NCC(c2ccco2)N2CCc3ccccc3C2)cc1OC (stereo not drawn)	.	.	.	8	-1	.
COc1ccnc(CN(C)C(=O)C2CCC(=O)N(CCN(C)C)C2)c1 (stereo not drawn)	.	11	54*	-8	-5	i
Cc1ccc(S(=O)(=O)N2CCC(=O)c3ccccc32)cc1	.	.	.	9	.	.
Oc1c(/C=C/C=C/C=Nc2ccccc2)sc(=S)n1Cc1ccccc1	-3	29	22	-97	50*	i
Cc1cc2cc(CNC(=O)Cc3cccs3)ccc2n1C	-20	-16	40	39*	-12	i
COC(=O)C1=C(NC(=O)c2ccc(C)c(C)c2)CCS1	-6	17	1	39*	4	i
CCN(C(=O)COC(=O)c1cn(-c2ccccc2)nc1-c1ccccc1)C1CCS(=O)(=O)C1 (stereo not drawn)	-4	19	-4	14	2	i
COc1ccccc1OCC(=O)Nc1cccc(-c2nnc(-c3ccco3)o2)c1	2	16	-9	-18	3	i
CCOc1ccc(C(=O)CCC(=O)N(CC)CC(=O)Nc2c(F)cccc2F)cc1	.	.	.	-15	13	.
Cc1c(C(=O)Nc2cccc(Cl)c2)c2ccccn2c1CCc1ccncc1	2	0	?	-25	.	+
O=C(Nc1ccc(NC(=O)c2cccc([N+](=O)[O-])c2)cc1)c1cccc([N+](=O)[O-])c1	.	9	-10	-2	-1	i
Cc1c(-n2cccc2C=O)cccc1[N+](=O)[O-]	86*	7	-6	1	4	i
SMILES	eIF4E 4G PPI	UBC9 SUMO inh	eIF4H inh	MLLE-PAM2 inh	HCV core dimer	PABP FP inh
CCN1C(=O)C(C(=O)c2ccccc2)SC1=S (stereo not drawn)	-4	-8	20	38*	2	i
CCOc1ccc(CN2CCNC(=O)C2CC(=O)NCCN2CCOC2=O)cc1 (stereo not drawn)	.	-1	7	14	10	i
c1coc(-c2nn3c(-c4ccco4)nnc3s2)c1	7	39	95*	11	10	+
O=C(COc1ccccc1C(=O)N/N=C\c1ccc(O)c(O)c1)N/N=C/c1ccc(O)c(O)c1	3	?	74*	5	-2	+
Cc1c(C(O)CN2CCN(Cc3ccc4c(c3)OCO4)CC2)c2ccccc2n1C (stereo not drawn)	1	30	82*	-4	0	+
O=C(NC(=S)NNS(=O)(=O)c1ccc(Cl)cc1)c1cccnc1	-1	-30	18	40*	2	i
CCN(CC)C(=O)C(c1ccccc1)S(=O)(=O)N1CCOCC1 (stereo not drawn)	.	.	.	12	.	.
N#C/C(=C(/O)COC(=O)CSc1ccc(Cl)cc1)c1nc2ccccc2[nH]1	4	3	13	-10	13	i
Nc1ccc(/C=C/C(=O)c2cccs2)cc1	1	11	65*	-113	8	i
NC(=O)N/N=C/c1cn(-c2ccccc2)nc1-c1ccccc1	1	-1	2	-6	1	i
CCCOc1ccc(F)cc1-c1cc(C(=O)NCc2cc(OC)cc(OC)c2)[nH]n1	.	.	.	0	.	.
COC(=O)c1sccc1NC(=S)Nc1cc(C)cc(C)c1	4	-2	0	38*	3	i
CCOc1ccc(NC(=S)NC(=O)c2cccnc2)c([N+](=O)[O-])c1	.	5	-13	44*	12	i
O=C1c2ccccc2C(=O)N1c1nccs1	.	.	.	1	.	.
Cc1nnc(NC(=O)C2c3ccccc3Oc3ccccc32)s1	1	19	3	38*	-11	i
Cc1cccc(-c2nn(-c3ccccc3)cc2C(=O)N(C)CC(=O)Nc2ccc(N3CCOCC3)cc2)c1	.	.	.	0	2	.
O=C(/C=C/c1ccco1)Nc1cccc(NC(=O)/C=C/c2ccco2)n1	4	?	?	0	49*	i
COc1ccccc1NC1=C(Cl)C(=O)N(c2ccccc2)C1=O	-2	-13	-2	10	2	i
CCN(CC)C(=O)COC(=O)c1cc(-c2ccc(OC)cc2)nc2ccccc12	3	23	13	-5	6	i
O=C(NCC1CCCO1)c1nn2c(C(F)(F)F)cc(-c3ccc(Br)o3)nc2c1Br (stereo not drawn)	.	15	8	6	-9	i
O=C(COc1cccc(Oc2ccccc2)c1)Nc1ccc(SC(F)F)cc1	-13	-28	7	-14	1	i
O=C(O)c1cccc(-n2cccc2/C=C2\NC(=O)N(Cc3ccc(F)cc3)C2=O)c1	11	18	82	5	3	+
Nc1ccccc1SC1CC(=O)N(c2ccc3c(c2)OCO3)C1=O (stereo not drawn)	0	-10	0	13	-2	i
CCc1ccccc1NC(=O)CN(C)S(=O)(=O)c1ccc(-c2ccc(=O)[nH]n2)s1	.	7	-12	17	12	i
CC(=O)Nc1ccc2c(=O)n(-c3ccccc3)sc2c1	.	.	.	26	.	.
Cc1cc2cc(C(c3nnnn3Cc3ccco3)N3CCCCC3)c(=O)[nH]c2cc1C (stereo not drawn)	-3	25	57*	-21	10	+
Cc1ccc(S(=O)(=O)NCc2ccccc2)cc1C(=O)N1CCCC(C(F)(F)F)C1 (stereo not drawn)	.	.	.	5	3	.
COc1cc(C2c3c([nH]c(=O)[nH]c3=O)Nc3ccc4ccccc4c32)cc(OC)c1OC (stereo not drawn)	5	77*	0	11	10	i
